# Shown are actives, neighbours in structure and some others; about 6.9% of the full set was active somewhere.
# PostGolgi yeast: phenotypic screen on post-Golgi transport, primary screen; post-Golgi transport phenotypic cell assay; inhibition, % at 10 µM; 0.9% of 98,000 active; AID 739, 2007;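 also: yeast cells grown in 1536-well plates; yeast grown about 18 h at 30C before absorbance read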
# FAK blocker: FAK kinase inhibitors, primary screen, biochemical | inhibition, %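 (tested at 7 µM)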 | Focal adhesion kinase 1 (Homo sapiens), Q05397 | AID 727, 2007 | biochemical FAK kinase activity assay | 0.84% of 97,000 active; in the data active = inhibition above about 19%;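 also: 0% = DMSO and 100% = reference compound high control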
# PTK2B oligo ant: antagonists of Pyk2 self-association, primary screen, Q293 cells, FERM NanoBiT luminescence, HTS; Protein-tyrosine kinase 2-beta (Homo sapiens), Q14289; hits give low values; z-score (the deposit names both 25 µM and 10 µM); 0.83% of 99,000 active;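 active = Z-score of -3 or lower, scaled per plate to the spread of control and sample wells; inactive = z-score above -3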;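 also: negative z-score means lost luminescence so less FERM oligomerization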
# Calb biofilm kill: clotrimazole potentiators killing Candida biofilms, primary screen, with clotrimazole, Alamar Blue. inhibition, % at 6 µM. 0.14% of 85,000 active. C. albicans biofilm + clotrimazole;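 active = inhibition above 20%; inactive = inhibition below 20%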;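 also: preformed 24 hr biofilms exposed to compound for 48 hr; 0% = biofilm without compound and 100% = blank killed by clotrimazole plus chlorhexidine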
# Ecoli tolC: growth inhibitors of E. coli tolC mutant, primary screen, strain BW25113 ΔtolC::kan, 384-well; 2.2% of 65,000 active; OD615; AID 573, 2007; growth inhibition, % at 10 µM (by protocol);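 active = growth inhibition at or above a cutoff equal to the mean over every tested compound plus 3 SD, cut at about 60% in these data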;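 also: growth measured after 20 h incubation at 37 °C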
#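 Signal: optical density read at 615 nm; Assay system: E. coli ΔtolC::kan strain BW25113; Times: 20 h incubation with compound, 37 °C; Dosing: 10 µM final, single dose.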
# PostGolgi ctrl: growth inhibition of yeast control strain, primary screen, counter-screen for post-Golgi transport modulator project; efflux-deficient yeast background strain, growth absorbance A615, 16 h; inhibition, % at 10 µM; 5% of 98,000 active
# * hit, by the source's call; nt = not tested or not shown; ! = not active in a repeat. Rule as the data show it, unless noted: active = inhibition above about 30%; inactive = the rest.
SMILES,PostGolgi yeast,FAK blocker,PTK2B oligo ant,Calb biofilm kill,Ecoli tolC,PostGolgi ctrl
COc1ccc(CN(C(=O)CSc2nnc(-c3c[nH]c4ccccc34)o2)c2ccc(F)cc2)cc1OC,nt,1.4,-4.2*,6.1,nt,nt
N#Cc1ccc(CSc2ncnc3c2cnn3Cc2ccccc2)cc1,-1.0,-2.2,-1.15,8.6,37.8,38.6*
Cc1nc(N2CCN(C(=O)CCC(=O)O)CC2)c2c(C)c(C)sc2n1,6.1,nt,0.42,6.4,-1.0,3.0
COc1ccc(CNc2nc(NCc3ccc(OC)cc3)n(C(C)=O)n2)cc1,-5.6,0.5,-0.56,4.5,nt,11.7
COc1ccccc1N1CCN(CC(O)c2ccc3cc[nH]c3c2)CC1 (centres undefined),39.1*,-2.2,nt,8.5,8.1,7.4
N#Cc1c(/N=C/c2cc(Br)cs2)sc2c1CCC2,nt,2.1,0.13,2.5,nt,nt
CC1=CCC(C(=O)O)(C(=O)N/N=C/c2cccs2)C(c2ccc(F)cc2)C1 (centres undefined),-5.3,-2.3,-0.67,7.5,nt,5.4
O=C(Cn1nnc2c(cnn2-c2ccccc2)c1=O)N1CCN(c2ccccc2F)CC1,-4.7,0.5,1.98,2.0,49.2,36.6*
Cn1c2ccc(F)cc2c2ncn(CCN3CCOCC3)c(=O)c21,32.9*,3.5,0.19,9.0,-6.9,20.1
CCOc1ccc(Br)cc1C1C(C(=O)OC)=C(N)Oc2cc(N(C)C)ccc21 (centres undefined),1.4,1.6,-1.28,1.8,nt,31.4*
CCn1c(-c2cccnc2)n[nH]c1=S,-6.9,-0.4,-0.32,nt,nt,4.0
COC(=O)C1=C(N)Oc2cc(C)oc(=O)c2C1c1ccncc1 (centres undefined),nt,nt,nt,8.0,-11.3,nt
O=c1oc2c(CN3CCCCCC3)c(O)ccc2cc1-c1nc2ccccc2[nH]1,nt,nt,nt,7.5,28.6,nt
O=C(CSc1ncnc2c1oc1ccccc12)N1CCCc2ccccc21,0.0,-1.6,-2.09,8.3,63.0*,44.2*
CCCc1nc2n[nH]c(N)c2c2c1COC(C)(C)C2,-4.5,5.6,-0.18,4.2,10.6,3.3
Cc1ccc(CNc2ncnc3c2cnn3-c2ccccc2)cc1,-9.9,3.1,0.83,-0.4,-33.3,0.5
O=c1cc2c(nn1Cc1ccccc1Cl)-c1ccccc1CC2,13.7,-1.8,-0.44,3.5,nt,42.5*
O=S(=O)(Nc1ccc2c3c(cccc13)CC2)c1ccc(F)cc1,-8.8,9.9,-0.34,nt,nt,40.2*
CCC(=O)NC1=C(C#N)C2(CCCC2)Cc2ccccc21,-5.5,nt,0.1,6.5,-4.8,7.2
CC(NC(=O)Cn1cnnn1)C12CC3CC(CC(C3)C1)C2 (centres undefined),17.5,-1.9,0.55,10.5,-14.7,14.0
CCOC(=O)c1sc(NC(=S)NC(=O)c2cccc(Cl)c2)c(C(=O)OCC)c1C,3.0,3.0,0.31,nt,nt,6.4
Cc1ccc(-n2c(O)c(/C=N/n3cnnc3)c3ccccc3c2=O)cc1,3.3,3.2,0.38,10.2,5.7,33.5*!
Cc1cccc(-n2ncc3c(N4CC(C)CC(C)C4)ncnc32)c1 (centres undefined),2.6,5.4,nt,6.8,63.5*,33.0*
Cc1ccc2[nH]cc(C(=O)CN3CCN(c4ccccc4F)CC3)c2c1,-5.4,-5.3,1.59,5.3,nt,8.6
CC(=O)OCCCNc1cc(Sc2nc3ccccc3s2)c2nonc2c1[N+](=O)[O-],-1.5,10.1,-1.69,nt,nt,43.0*
SMILES,PostGolgi yeast,FAK blocker,PTK2B oligo ant,Calb biofilm kill,Ecoli tolC,PostGolgi ctrl
O=C(CN1CCC(n2nnc3cc(C(F)(F)F)ccc32)CC1)N1CCc2ccccc21,1.8,1.2,0.41,3.4,16.1,15.8
Cc1ccc(CN(C#N)c2nc(C)cc(C)n2)cc1,-1.5,0.0,-1.69,6.3,nt,8.7
CCN(CCCNC(=O)CN1C(=O)COc2ccccc21)c1ccccc1,3.5,nt,-0.96,7.7,11.6,0.4
CCOC(=O)c1ccc(N=c2sc(C(=O)OC)cc(=O)n2Cc2ccc3c(c2)OCO3)cc1,-9.3,-3.7,nt,11.9,nt,11.4
CC1CCCN(S(=O)(=O)c2ccc(NC(=O)Cn3nnc(-c4ccccc4F)n3)cc2)C1 (centres undefined),1.4,-0.4,-0.93,3.0,64.3*,4.4
c1ccc(Cn2nnc3c(N4CCN(Cc5ccc6c(c5)OCO6)CC4)ncnc32)cc1,-4.6,0.3,-2.82,7.3,60.7*,10.6
CCOC(=O)C1=C(CSc2nc(-c3ccccc3)ccc2C#N)OC(N)=C(C#N)C1c1cccnc1 (centres undefined),60.8*,-0.1,-1.35,0.4,nt,5.1
O=c1[nH]c(SCc2ccccc2Cl)nc2c1CCCC2,-2.6,-0.9,-2.3,5.0,2.0,10.2
Cc1cc(C)c2c(n1)sc1c(=O)n(Cc3ccccc3Cl)nnc12,4.2,-1.5,0.18,-8.7,nt,39.9*
CC(C)CC(=O)O/N=C1\C(=O)N(c2ccccc2)c2ccccc21,2.3,-0.7,-0.71,nt,nt,21.8
